# Most compounds without a hit are left out; they make up all but 4.7% or so of the library.
# HTR2A ag – mouse HTR2A agonism via beta-arrestin recruitment | 360,000 tested, 0.66% active | activation, % at 7.6 µM | P35363 | CHO-K1 mHTR2A beta-arrestin complementation, luminescence; percent of 30 µM serotonin response;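 active = activation above a run cutoff, the mean activation of all tested compounds plus 3 SD, cut at about 14% in these data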;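 note: 0% = plate median of compound wells and 100% = 30 µM serotonin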
# Target sequence (P35363 whole entry, looked up): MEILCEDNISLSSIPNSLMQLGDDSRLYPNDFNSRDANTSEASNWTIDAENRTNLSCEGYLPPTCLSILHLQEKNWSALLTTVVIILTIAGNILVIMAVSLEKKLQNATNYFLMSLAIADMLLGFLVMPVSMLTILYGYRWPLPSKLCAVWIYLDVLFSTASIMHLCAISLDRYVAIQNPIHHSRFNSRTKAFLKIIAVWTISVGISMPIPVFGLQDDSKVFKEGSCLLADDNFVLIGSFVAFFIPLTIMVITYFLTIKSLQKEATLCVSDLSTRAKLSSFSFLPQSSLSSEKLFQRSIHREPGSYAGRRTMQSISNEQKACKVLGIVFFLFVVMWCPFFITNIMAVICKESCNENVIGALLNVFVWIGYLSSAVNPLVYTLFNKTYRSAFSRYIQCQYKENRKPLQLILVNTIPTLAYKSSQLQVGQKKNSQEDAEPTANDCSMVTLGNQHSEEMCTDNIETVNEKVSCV
# AHR act – activators of human aryl hydrocarbon receptor; AHR-responsive luciferase reporter cells, luminescence; activation, % at 5 µM; 320,000 tested, 2.5% active; AID 2796; in the data active = activation above about 47%;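 note: 0% = vehicle wells and 100% = reference agonist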
# MC4R antagonist – blocks human MC4R cAMP signaling; P32245; MC4R-expressing cells, MTII-stimulated cAMP, LANCE TR-FRET; inhibition, % at 6.5 µM; 360,000 tested, 0.48% active;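 active = inhibition above its plate's cutoff, the mean of tested wells on that plate plus 3 SD, cut at about 29% in these data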;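 note: 0% = Melanotan II alone and 100% = Melanotan II plus saturating MCL0020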
#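 Assay system: human MC4R-expressing U2OS cells; reagent: Melanotan II stimulation of cells; dosing: 6.5 µM single dose; timing: compound 30 min, challenge 1 h, detection 1 h; signal: TR-FRET cAMP assay; replicates: one well per compound, no replicates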
# MC4R barr agon – agonists of human melanocortin 4 receptor (MC4R) beta-arrestin; P32245; activation, % at 8.9 µM; AID 540308; U2OS MC4R beta-arrestin complementation, luminescence; percent of melanotan II response, DMSO zero; 360,000 tested, 0.98% active;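 active = activation above a per-plate cutoff, the mean activation of sample wells on that plate plus 3 SD, cut at about 8% in these data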
# FXN GAA850 act – activators of GAA850 frataxin (FXN) promoter; HEK293 lucGAA850 FXN promoter luciferase reporter, 24 h; percent of 10 µM SAHA response; activation, % at 6 µM; 360,000 tested, 0.56% active;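 active = activation above the average of all compounds screened plus 3 SD, cutoff fixed separately per campaign, cut at about 7.5% in these data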;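 note: 0% = DMSO wells and 100% = 10 µM SAHA wells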
# Numbers without * were called inactive; x = no result shown.
SMILES,HTR2A ag,AHR act,MC4R antagonist,MC4R barr agon,FXN GAA850 act
c1ccc(C2=Nc3cccnc3C(c3ccccc3)=NN2)cc1,-0.7,6.5,-3.2,-0.3,2.1
NC(=O)CCn1c(C(=O)c2cccc([N+](=O)[O-])c2)c2ccccc2[n+]1[O-],-1.7,57.2*,9.0,-1.8,-2.0
CSCCC(NC(=O)c1ccc(Cl)cc1Cl)C(=O)NCC(c1cccs1)N(C)C (stereo not given),-4.0,x,2.4,-0.6,-2.1
COc1ccc(CC(N)c2csc(Nc3nc(C)cnc3C)n2)cc1 (stereo not given),-5.8,x,4.4,-2.1,-3.5
Cc1cccn2c(=O)c(C=O)c(N3CCN(c4ccc(F)cc4)CC3)nc12,-2.2,64.5*,8.0,2.6,4.8
COCCNC(=O)C1(C)CCN(C(=O)C2(c3ccc(Cl)cc3)CCCC2)C1 (stereo not given),5.3,x,4.8,0.0,0.0
N#Cc1c(NC(=O)C2CC=CCC2C(=O)O)sc2c1CCCCCC2 (stereo not given),0.6,3.1,2.7,0.4,2.4
COc1ccc(NC(=O)c2ccc(-c3ccc(OC)cc3)s2)cc1,0.5,3.8,-8.1,8.5*,1.8
O=C(Nc1ccccc1C(=O)N1CCCCCC1)c1ccc(Cl)cc1,-2.2,10.2,18.7,-1.6,-1.3
COc1ccc(C)cc1NC(=O)C(OC(=O)c1cc(C)oc1C)c1ccccc1 (stereo not given),-2.8,73.5*,7.2,-1.4,3.0
O=C(/C(=C/O)N=Nc1ccc(Cl)cc1)c1ccncc1,-1.9,72.7*,15.5,-1.0,-0.1
O=C(CC[C@H]1O[C@@H](n2cnc3c(NC(=O)c4ccccc4)ncnc32)[C@H](O)[C@@H]1O)NCc1ccc2c(c1)OCO2,2.4,x,x,x,x
Cc1cc(C)c2sc(N(CCCN(C)C)C(=O)c3ccc(S(=O)(=O)N4CCCc5ccccc54)cc3)nc2c1,-11.9,0.3,7.5,1.3,-2.0
CCC(=O)Nc1cccc(NC(=S)NC(=O)c2ccccc2C)c1,-1.6,8.6,-5.3,-3.3,3.1
O=S(=O)(c1cccc2nsnc12)N1CCCCC1,-3.6,-1.9,-1.0,0.8,1.2
N#Cc1c(N)nc2c(c1N)CC(=O)N2c1ccc(Cl)cc1,1.8,89.4*,-1.4,-0.8,1.6
Cc1ccc(-n2nc(C)c3c2OC(N)=C(C#N)C3c2ccoc2)cc1 (stereo not given),-2.9,51.0*,-4.1,-1.1,-0.7
CC(C)Sc1snnc1-c1ccccc1,-1.9,-1.7,-5.3,8.9*,1.8
CCN1N=C(c2ccccc2)Cn2c1nc1ccccc12,-2.4,67.2*,17.5,-1.0,-0.7
CCNC(=S)N1CCN(CCN2C(=O)c3cccc4cccc(c34)C2=O)CC1,-1.4,-2.4,12.8,-2.4,2.7
Cc1nc(SCC(=O)Nc2nccs2)c(C#N)c(C)c1C,-1.3,64.2*,-1.4,4.4,-5.1
CCC(=O)Nc1cc(=O)[nH]c2nc(-c3ccc(Cl)cc3)nn12,2.6,74.1*,10.2,-0.7,2.1
COc1cccc(C2NC(=O)NC(C)=C2C(=O)OCC2CCCCC2)c1 (stereo not given),-3.3,-7.3,26.5,5.2,-0.5
COCCn1c(SCC(=O)Nc2ccc(C(N)=O)cc2)nc2c([nH]c3ccccc32)c1=O,-3.5,51.8*,3.7,0.6,0.9
CCOC(=O)c1c(NCc2ccccc2)n[nH]c1C,-3.6,47.7*,4.0,-0.4,1.0
SMILES,HTR2A ag,AHR act,MC4R antagonist,MC4R barr agon,FXN GAA850 act
COc1ccc(OC)c(C(=O)Nc2ccc3[nH]ccc3c2)c1,-6.2,49.7*,-1.9,1.0,4.4
COc1cccc(/C=N/Nc2nnc(C)n2N)c1OCc1ccccc1Cl,0.6,56.8*,-1.9,-2.2,-1.9
Cc1nc2ccccc2cc1OCc1ccccc1,2.7,-5.2,-1.7,8.5*,-0.7
CCCS(=O)(=O)NC(=O)C1(C)CCCN(C(=O)c2cccc(C(F)(F)F)c2)C1 (stereo not given),-2.7,x,8.6,2.5,-1.7
COc1ccc2nc(NC(=O)Cn3cnc4ccccc4c3=O)sc2c1,0.5,5.1,16.3,8.3*,2.7
O=C(NC1CC1)C(=O)c1c[nH]c2ccccc12,-1.5,62.9*,3.7,-1.2,0.8
COc1cccc(C(=O)Nc2cc3c(cc2N2CCCC2)n(C)c(=O)n3C)c1,1.1,13.2,8.2,-0.5,0.3
Cc1cc(NS(=O)(=O)c2ccc(NC(=O)CCCOc3cccc(C)c3C)cc2)no1,-1.7,-2.0,16.9,-3.7,-1.9
Cc1c(C(=O)OCC2CCCO2)[nH]c2c1C(=O)CC(c1ccco1)C2 (stereo not given),-1.0,8.3,-24.0,-0.7,-1.2
CC(/C=N/Nc1ncc(C)c(=O)[nH]1)=C\c1ccccc1,4.4,61.3*,-9.9,-3.4,2.7
Cc1nc(NCCc2ccc(F)cc2)c2nnn(Cc3ccccc3)c2n1,-1.5,1.0,8.4,-1.9,0.6
